pPAFAH FP inh – pPAFAH enzyme inhibitors, primary screen, biochemical, fluorescence polarization, human | Platelet-activating factor acetylhydrolase (Homo sapiens), Q13093 | recombinant pPAFAH, FP-rhodamine probe fluorescence polarization | inhibition, % at 3.39 µM | 330,000 compounds, 1.5% hits | AID 463082, 2010;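 active = inhibition above the mean inhibition across the screen plus 3 SD, cut at about 25% in these data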;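 note: inhibitors block binding of the rhodamine activity-based probe so polarization drops; 0% = enzyme with DMSO and 100% = wells lacking pPAFAH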
NR3A LBD binder – binders of NR3A ligand-binding domain, primary screen, biophysical, differential scanning fluorimetry, uHTS; NR3A LBD differential scanning fluorimetry, Tm shift; 0% = protein alone, 100% = glycine-bound protein; 340,000 compounds, 2.5% hits; Tm shift relative to glycine control, % at 25 µM;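 active = melting temperature shift of at least 10% of the positive control shift, at one fixed dose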
UCH37 DUB inh – inhibitors of human UCH37 deubiquitinase, primary screen, biochemical, Ub-AMC cleavage, fluorescence; Ubiquitin carboxyl-terminal hydrolase isozyme L5 (Homo sapiens), Q9Y5K5; purified proteasome/UCH37; inhibition, % (test concentration not listed); AID 588478, 2011; 330,000 compounds, 0.33% hits;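 active = mean inhibition over replicate wells above about 20%, limit read from the data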;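 note: 0% = compound-free wells with enzyme and 100% = wells lacking proteasome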
Target sequence (Q9Y5K5 whole entry, looked up): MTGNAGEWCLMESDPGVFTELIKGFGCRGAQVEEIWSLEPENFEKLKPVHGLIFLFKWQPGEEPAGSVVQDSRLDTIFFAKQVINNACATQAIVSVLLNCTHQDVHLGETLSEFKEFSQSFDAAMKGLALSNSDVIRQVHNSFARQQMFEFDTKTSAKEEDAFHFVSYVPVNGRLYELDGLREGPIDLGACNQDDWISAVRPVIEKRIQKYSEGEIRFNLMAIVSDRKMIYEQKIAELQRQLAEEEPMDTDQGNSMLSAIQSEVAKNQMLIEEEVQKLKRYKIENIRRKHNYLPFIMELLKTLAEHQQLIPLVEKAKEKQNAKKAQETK
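Test system – human UCH37 enzyme supplied as purified proteasome complex · Incubation – 30 min preincubation with enzyme, 25 min cleavage at room temperature · Detection – AMC fluorescence from Ub-AMC cleavage, excitation 355 nm, emission 460 nm · Benchmarks – no-proteasome wells (full inhibition) and compound-free wells (no inhibition)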
PAFAH1B3 FP inh – PAFAH1B3 enzyme inhibitors, primary screen, biochemical, fluorescence polarization, human. Platelet-activating factor acetylhydrolase IB subunit alpha1 (Homo sapiens), Q15102. recombinant PAFAH1B3, FP-rhodamine probe. inhibition, % at 3.39 µM. 340,000 compounds, 0.28% hits;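 active = inhibition above the screen-wide average of all tested compounds plus 3 SD, cut at about 25% in these data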;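 note: 0% = enzyme with DMSO only and 100% = wells lacking PAFAH1B3 protein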
PAFAH2 inh – PAFAH2 enzyme inhibitors, primary screen, biochemical, fluorescence polarization, human; Platelet-activating factor acetylhydrolase 2, cytoplasmic (Homo sapiens), Q99487; recombinant PAFAH2, FP-rhodamine activity probe; inhibition, % at 3.39 µM; 340,000 compounds, 0.99% hits; AID 492956, 2010;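 active = inhibition above the mean over all tested compounds plus 3 SD, cut at about 30% in these data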;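 note: inhibitors block probe labeling of enzyme so polarization drops; 0% = enzyme with DMSO and 100% = wells lacking PAFAH2 protein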
PAFAH1B2 FP inh – PAFAH1B2 enzyme inhibitors, primary screen, biochemical, fluorescence polarization, human; Platelet-activating factor acetylhydrolase IB subunit alpha2 (Homo sapiens), P68402; recombinant PAFAH1B2, FP-rhodamine activity probe; inhibition, % at 3.39 µM; 340,000 compounds, 1.2% hits; AID 492953, 2010;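 active = inhibition above the mean of all tested compounds plus 3 SD, cut at about 24% in these data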;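 note: 0% = enzyme with DMSO and 100% = wells lacking PAFAH1B2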
Target sequence (P68402 whole entry, looked up): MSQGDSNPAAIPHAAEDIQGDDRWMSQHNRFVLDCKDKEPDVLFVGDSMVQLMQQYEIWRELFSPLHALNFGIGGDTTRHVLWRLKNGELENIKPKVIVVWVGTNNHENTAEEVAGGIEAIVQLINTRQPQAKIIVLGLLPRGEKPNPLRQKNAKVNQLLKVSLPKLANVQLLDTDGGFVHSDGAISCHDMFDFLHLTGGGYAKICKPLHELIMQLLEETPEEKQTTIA
pPAFAH confirm – pPAFAH (PLA2G7) enzyme inhibitors, confirmation, biochemical, fluorescence polarization, human. shares compounds with pPAFAH FP inh. recombinant pPAFAH, FP-Rh probe fluorescence polarization. inhibition, % at 3.39 µM. 2,300 compounds, 72% hits;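 active = mean inhibition of the triplicate above the hit cutoff set for the earlier primary screen, cut at about 25% in these data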;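 note: 0% = enzyme with DMSO and 100% = wells lacking pPAFAH enzyme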
Active calls of the source: *. Shown are actives, neighbours in structure and some others; about 4.8% of the full set was active somewhere.

Screening O=C(NN=Cc1cc(Br)ccc1O)Nc1ccccc1 returned UCH37 DUB inh -6.
O=C(N/N=C/c1ccc([N+](=O)[O-])o1)c1ccc(NS(=O)(=O)c2cccs2)cc1 was read as pPAFAH FP inh 39*, NR3A LBD binder -10, PAFAH1B3 FP inh 18, PAFAH2 inh 14, PAFAH1B2 FP inh 3 and pPAFAH confirm 12.
Cn1cc(C=NO)nc2c(=O)n(-c3ccccc3)c(=O)nc1-2 was read as UCH37 DUB inh -29.
For COc1cc(NC(c2ccccc2)c2ccccc2)cc(OC)c1OC the results were pPAFAH FP inh 44*, NR3A LBD binder 0, UCH37 DUB inh 2, PAFAH1B3 FP inh -5, PAFAH2 inh 1, PAFAH1B2 FP inh -5 and pPAFAH confirm 43*.
For CCOP(=O)(OCC)c1nc(-c2cccc3ccccc23)oc1NCCc1ccc(OC)cc1 the results were pPAFAH FP inh 38*, NR3A LBD binder 16*, UCH37 DUB inh inactive, PAFAH1B3 FP inh 7, PAFAH2 inh 6, PAFAH1B2 FP inh -1 and pPAFAH confirm 44*.
`COc1ccc(-n2c(NC(=O)c3ccc(Br)o3)c(C#N)c3nc4ccccc4nc32)cc1` gave UCH37 DUB inh -90.
`ON=C(c1ccc2c(c1)OCCO2)C1CCCCC1` gave UCH37 DUB inh 2.
Cc1ccc(S(=O)(=O)N=c2sccn2C)cc1 was read as UCH37 DUB inh 1.
Screening COc1ccc2noc3c2c1C(=O)c1ccccc1-3 returned pPAFAH FP inh 38*, NR3A LBD binder -364, PAFAH1B3 FP inh 25, PAFAH2 inh 38*, PAFAH1B2 FP inh 20 and pPAFAH confirm 25*.
Screening O=c1cc(-c2ccccc2Cl)oc2c(NS(=O)(=O)c3cc(Cl)cc(Cl)c3O)ccc(O)c12 returned pPAFAH FP inh 41*, NR3A LBD binder 5, UCH37 DUB inh 2, PAFAH1B3 FP inh 14, PAFAH2 inh 12, PAFAH1B2 FP inh 13 and pPAFAH confirm 78*.
Oc1c(Br)cc(/C=N/Nc2ccc(Cl)nn2)cc1Br was read as pPAFAH FP inh 52*, NR3A LBD binder 3, PAFAH1B3 FP inh 28*, PAFAH2 inh 33*, PAFAH1B2 FP inh 16 and pPAFAH confirm 58*.
For COc1ccccc1/C=C\C=Nn1c(-c2ccc(Cl)cc2Cl)n[nH]c1=S the results were UCH37 DUB inh 3.
For CC(/C=C/c1ccc2c(c1)OCO2)=NNC(=O)C1COc2ccccc2O1 (centres undefined) the results were UCH37 DUB inh -21.
For COc1ccc(/C=C2/S/C(=N/N=C3CC4CCC3(C)C4(C)C)NC2=O)cc1 (centres undefined) the results were UCH37 DUB inh 0.
Screening Cc1cc(C(=O)N/N=C2\CC(=O)CC(C)(C)C2)c(C)n1-c1ccccc1 returned pPAFAH FP inh 37*, NR3A LBD binder 0, PAFAH1B3 FP inh -9, PAFAH2 inh 11, PAFAH1B2 FP inh 6 and pPAFAH confirm 34*.
For COc1ccc(O)c(C(=O)C2c3ccccc3C(=O)N2c2ccc(C)cc2)c1 (centres undefined) the results were pPAFAH FP inh 40*, NR3A LBD binder 0, UCH37 DUB inh -5, PAFAH1B3 FP inh 1, PAFAH2 inh 4, PAFAH1B2 FP inh 4 and pPAFAH confirm -1.
Screening COc1ccc(NC(=O)c2cc3c(-c4ccc(OC)c(OC)c4)nn(C)c3s2)cc1OC returned pPAFAH FP inh 46*, NR3A LBD binder -3, UCH37 DUB inh -1, PAFAH1B3 FP inh 14, PAFAH2 inh 18, PAFAH1B2 FP inh 4 and pPAFAH confirm 43*.
For Nc1nc(-c2ccco2)c(-c2ccco2)s1 the results were pPAFAH FP inh 37*, NR3A LBD binder -1, UCH37 DUB inh -1, PAFAH1B3 FP inh 12, PAFAH2 inh 7, PAFAH1B2 FP inh -2 and pPAFAH confirm 10.
Screening Cc1cccc(-c2cc3nc4c(c(N5CCOCC5)n3n2)CCCC4)c1 returned pPAFAH FP inh 3, NR3A LBD binder -10, UCH37 DUB inh -62, PAFAH1B3 FP inh 8, PAFAH2 inh 0 and PAFAH1B2 FP inh 6.
O=C1NN(c2ccc(Br)cc2)C(=O)/C1=C\c1ccc(O)cc1O was read as pPAFAH FP inh 37*, NR3A LBD binder 28*, PAFAH1B3 FP inh 6, PAFAH2 inh 24, PAFAH1B2 FP inh 15 and pPAFAH confirm 25*.
COc1ccc(/C=C2\CCC/C(=C\C=NN(C)C)C2=O)cc1 was read as UCH37 DUB inh 12.
`CCc1nc(-c2ccccc2)cc(=O)[nH]1` gave pPAFAH FP inh 40*, NR3A LBD binder 4, UCH37 DUB inh 1, PAFAH1B3 FP inh 10, PAFAH2 inh 4, PAFAH1B2 FP inh -1 and pPAFAH confirm 4.
CSCCC(NS(=O)(=O)c1c(Cl)cccc1Cl)C(=O)O (centres undefined) was read as pPAFAH FP inh -3, NR3A LBD binder -1, UCH37 DUB inh 4, PAFAH1B3 FP inh 3, PAFAH2 inh 2 and PAFAH1B2 FP inh -2.
`Cc1ccc(C(=O)ON=C2CC3CCC2(C)C3(C)C)cc1` (centres undefined) gave UCH37 DUB inh 3.
O=S(=O)(Nc1nc(-c2sccc2Cl)cs1)c1cc(Cl)ccc1Cl was read as pPAFAH FP inh 47*, NR3A LBD binder 14*, UCH37 DUB inh 10, PAFAH1B3 FP inh 0, PAFAH2 inh 42*, PAFAH1B2 FP inh 4 and pPAFAH confirm 51*.
